This is an account of results in ChEMBL document CHEMBL4823327, “New Selective Inhibitors of ERG Positive Prostate Cancer: ERGi-USU-6 Salt Derivatives” (ACS Med Chem Lett, 2021).

For one series, the system named is VCaP. In words: Cytotoxicity against human VCaP cells assessed as inhibition of cell growth after 120 hrs by Cell Glow […] assay. It counts as functional, cell-based.
Series [1] addresses Serine/threonine-protein kinase RIO2 (Homo sapiens) (UniProt Q9BVS4). In words: Inhibition of RIOK2 in HUVEC at 0.05 to 0.25 uM. The settings on record: dose 0.05-0.25 µM. Put shortly: (§1)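 HUVEC (ERG-positive normal primary endothelial cells) were treated at the same doses as VCaP cells, over a 0–0.25 μmol/L range. Read-outs were cell growth and endogenous ERG and RIOK2 protein levels.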

Series [2] in a line: Toxicity in ip dose athymic nude mouse assessed as maximum tolerated dose administered twice a week for 4 weeks. It counts as organism-based. The conditions noted are these: in vivo. A digest of the protocol:
(§2)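 Athymic nude mice were split into five dose groups of 5 animals each: vehicle (90% PEG + 10% DMSO), 50, 100, 150 or 200 mg/kg in the same vehicle, given by injection. Survival and body weight were monitored through the study, with gross examination of major organs and the injection site. MTD was taken as the highest dose at which all animals survived.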

A further series concerns HUVEC. In words: Cytotoxicity against HUVEC assessed as inhibition of cell growth at 0.05 to 0.25 uM. It counts as cell-based. The conditions noted are these: human, dose 0.05-0.25 µM. A digest of the protocol: as §1
A short description of series [3]: Toxicity in athymic nude mouse assessed as body weight loss at 200 mg/kg, ip administered twice a week for 4 weeks. It counts as organism-based. The settings on record: in vivo, 672 h. A digest of the protocol: as §2
Series [4] is described as follows: Toxicity in athymic nude mouse assessed as tissue and vasculature damage at 200 mg/kg, ip administered twice a week for 4 weeks. It is filed as organism-based. The settings on record: in vivo, 672 h. Put shortly:
as §2

A short description of series [5]: Toxicity in athymic nude mouse assessed as localized inflammation at 200 mg/kg, ip administered twice a week for 4 weeks. It counts as organism-based. The settings on record: in vivo, 672 h. A digest of the protocol:
as §2

Series [6] is described as follows: Toxicity in athymic nude mouse assessed as health deterioration at 100 mg/kg, ip administered twice a week for 4 weeks. It is filed as organism-based. The conditions noted are these: in vivo, 672 h. A digest of the protocol:
as §2

The structures appear in SMILES notation. Active and inactive are the calls of the source. No cut-off for these calls is given here.

Serine/threonine-protein kinase RIO2 (Homo sapiens), sequence (Q9BVS4 whole entry, looked up): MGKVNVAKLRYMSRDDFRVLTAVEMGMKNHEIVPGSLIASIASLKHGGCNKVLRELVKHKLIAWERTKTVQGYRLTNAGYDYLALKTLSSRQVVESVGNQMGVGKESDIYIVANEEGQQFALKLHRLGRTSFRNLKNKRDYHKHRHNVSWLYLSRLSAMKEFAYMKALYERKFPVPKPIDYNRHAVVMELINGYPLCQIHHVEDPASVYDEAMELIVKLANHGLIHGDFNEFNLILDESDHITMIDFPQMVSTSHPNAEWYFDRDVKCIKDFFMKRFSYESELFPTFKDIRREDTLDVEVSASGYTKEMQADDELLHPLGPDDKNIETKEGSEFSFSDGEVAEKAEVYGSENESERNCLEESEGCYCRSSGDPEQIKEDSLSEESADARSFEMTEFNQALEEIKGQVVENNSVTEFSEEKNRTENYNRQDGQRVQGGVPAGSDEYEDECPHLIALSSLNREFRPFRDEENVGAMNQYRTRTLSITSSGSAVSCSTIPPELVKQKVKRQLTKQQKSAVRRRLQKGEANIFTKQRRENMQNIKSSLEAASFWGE

The IC50 is the midpoint of a concentration-inhibition curve. `CC(=O)C(=O)O.CN(C)c1ccc(/N=N/c2ccccn2)c(O)c1`: the IC50 with VCaP (Homo sapiens, VCaP, 120 h) is greater than 500 nM.
As for `CN(C)c1ccc(/N=N/c2ccccn2)c(O)c1` [listing 1 of 3 here], in series [1], the inhibition entry was “inactive”.
For orientation: MTD means the highest dose tested that stayed within the study's limit of toxicity. Regarding `Oc1ccc2ccccc2c1/N=N/c1nccs1`, in the series with VCaP (Homo sapiens, VCaP, 120 h), the IC50 came to 170 nM. Moreover, the maximum tolerated dose (MTD) at 672 h in series [2] amounted to 150 mg/kg.
As for `CN(C)c1ccc(/N=N/c2ccccn2)c(O)c1` [listing 2 of 3 here], the IC50 with VCaP (vcap) was greater than 500 nM.
In the case of `CN(C)c1ccc(/N=N/c2ccccn2)c(O)c1.CS(=O)(=O)O`, the IC50 with VCaP (vcap) came out at 89 nM. In addition, in the series with HUVEC, the Activity entry is reported as “Non-Toxic”.
`CN(C)c1ccc(/N=N/c2ccccn2)c(O)c1` [listing 3 of 3 here]: in series [2], the MTD at 672 h amounted to 100 mg/kg. The Activity result in series [3] is listed as “Toxic”; in series [4], “Toxic”; in series [5], “Toxic”; in series [6], “Non-Toxic”.
